In ChEMBL document CHEMBL2203183, “Synthesis of N-phenyl-N-(3-(piperidin-1-yl)propyl)benzofuran-2-carboxamides as new selective ligands for sigma receptors” (Bioorg Med Chem, 2012):

Legend:
PC-12 = assay: Displacement of [3H]DTG from sigma 2 receptor in rat PC12 cell membrane at 10 uM after 2 hrs by scintillation counting; type: cell membranes
[1] = target: T1, 5-hydroxytryptamine receptor 3A (Homo sapiens) (UniProt P46098); assay: Displacement of [3H]LY278584 from human recombinant 5-HT3 receptor at 10 uM after 1.5 hrs by scintillation counting analysis
T1 sequence (whole entry): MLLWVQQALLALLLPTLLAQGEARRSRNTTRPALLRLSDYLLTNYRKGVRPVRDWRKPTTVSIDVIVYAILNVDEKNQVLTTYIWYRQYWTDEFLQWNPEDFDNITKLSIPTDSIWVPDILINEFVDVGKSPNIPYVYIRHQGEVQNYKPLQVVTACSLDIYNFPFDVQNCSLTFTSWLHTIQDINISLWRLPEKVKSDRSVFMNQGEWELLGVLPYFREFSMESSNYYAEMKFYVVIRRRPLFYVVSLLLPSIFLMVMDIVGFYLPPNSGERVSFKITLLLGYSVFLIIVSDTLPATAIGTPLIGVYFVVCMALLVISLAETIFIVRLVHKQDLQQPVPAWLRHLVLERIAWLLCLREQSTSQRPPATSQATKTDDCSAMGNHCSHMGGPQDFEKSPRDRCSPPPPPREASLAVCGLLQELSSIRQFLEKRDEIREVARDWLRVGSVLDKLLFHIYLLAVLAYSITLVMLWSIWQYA
How it was run: (§1)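 NIMH-PDSP primary screen using membranes from transiently or stably transfected cell lines (e.g., HEK293, COS, CHO, NIH3T3). Compound at 10 μM final. Reference compounds: chlorpromazine (5-HT2A), methysergide (5-HT2B), LY278584 (5-HT3), oxymetazoline (α2A), prazosin (α2C), atropine (M4). Mean % inhibition of radioligand specific binding, N = 4.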

[2] = target: T2, Alpha-2C adrenergic receptor (Homo sapiens) (UniProt P18825); assay: Displacement of [3H]clonidine from alpha2C adrenergic receptor at 10 uM after 40 mins by scintillation counting analysis; how it was run: as §1
T2 sequence (whole entry): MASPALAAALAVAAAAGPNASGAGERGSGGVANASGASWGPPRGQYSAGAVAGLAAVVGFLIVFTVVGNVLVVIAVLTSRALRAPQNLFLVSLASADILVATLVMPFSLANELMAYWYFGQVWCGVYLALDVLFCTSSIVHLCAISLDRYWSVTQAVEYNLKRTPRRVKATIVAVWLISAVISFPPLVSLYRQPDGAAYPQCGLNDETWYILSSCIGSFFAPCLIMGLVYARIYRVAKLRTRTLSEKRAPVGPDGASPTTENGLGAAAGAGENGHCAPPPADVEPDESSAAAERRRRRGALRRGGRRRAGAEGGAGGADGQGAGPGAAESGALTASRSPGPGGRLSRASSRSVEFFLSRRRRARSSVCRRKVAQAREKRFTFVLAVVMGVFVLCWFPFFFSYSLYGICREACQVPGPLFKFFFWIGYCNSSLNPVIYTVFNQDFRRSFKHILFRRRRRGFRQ

[3] = Displacement of [3H]DTG from sigma 2 receptor in rat PC12 cell membrane after 2 hrs by scintillation counting; type: cell membranes; conditions: pc-12
[4] = target: D(3) dopamine receptor (Homo sapiens) (UniProt P35462); assay: Displacement of [3H]N-methylspiperone from dopamine D3 receptor at 10 uM after 1.5 hrs by scintillation counting analysis
[5] = target: T3, Muscarinic acetylcholine receptor M4 (Homo sapiens) (UniProt P08173); assay: Displacement of [3H]QNB from human recombinant M4 receptor at 10 uM after 1.5 hrs by scintillation counting analysis; how it was run: as §1
T3 sequence (whole entry): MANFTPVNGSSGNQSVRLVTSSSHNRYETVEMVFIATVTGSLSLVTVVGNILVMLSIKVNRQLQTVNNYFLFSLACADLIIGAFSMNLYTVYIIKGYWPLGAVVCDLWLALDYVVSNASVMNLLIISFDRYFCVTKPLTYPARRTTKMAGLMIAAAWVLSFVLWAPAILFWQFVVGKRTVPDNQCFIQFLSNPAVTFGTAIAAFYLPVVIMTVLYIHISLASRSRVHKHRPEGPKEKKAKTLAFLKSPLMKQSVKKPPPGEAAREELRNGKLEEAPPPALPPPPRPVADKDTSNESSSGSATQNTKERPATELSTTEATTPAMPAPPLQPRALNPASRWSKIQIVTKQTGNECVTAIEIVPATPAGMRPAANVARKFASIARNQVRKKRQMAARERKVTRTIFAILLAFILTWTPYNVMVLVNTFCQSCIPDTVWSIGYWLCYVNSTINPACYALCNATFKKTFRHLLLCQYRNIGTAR

[6] = target: Sigma non-opioid intracellular receptor 1 (Rattus norvegicus) (UniProt Q9R0C9); assay: Displacement of [3H](+)-pentazocine from sigma 1 receptor in rat brain membrane at 10 uM after 2.5 hrs by scintillation counting; type: cell membranes
[7] = target: 5-hydroxytryptamine receptor 2B (Homo sapiens) (UniProt P41595); assay: Displacement of [3H]LSD from human recombinant 5-HT2B receptor at 10 uM after 1.5 hrs by scintillation counting analysis; how it was run: as §1
[8] = target: 5-hydroxytryptamine receptor 2A (Homo sapiens) (UniProt P28223); assay: Displacement of [3H]ketanserin from human recombinant 5-HT2A receptor at 10 uM after 1.5 hrs by scintillation counting analysis; how it was run: as §1
[9] = target: T4, Muscarinic acetylcholine receptor M4 (Homo sapiens, UniProt P08173); assay: Displacement of [3H]QNB from human recombinant M4 receptor after 1.5 hrs by scintillation counting analysis
T4 sequence (P08173 whole entry): T3 sequence (whole entry)
How it was run: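 Membranes from transiently or stably transfected cell lines, run through the NIMH-PDSP program. [3H]QNB was the radioligand and atropine the reference. […] Competition curves were fitted to a three-parameter logistic to give IC50, converted to Ki by Cheng-Prusoff.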

[10] = target: T5, Alpha-2A adrenergic receptor (Homo sapiens) (UniProt P08913); assay: Displacement of [3H]clonidine from alpha2A adrenergic receptor at 10 uM after 40 mins by scintillation counting analysis
T5 sequence (whole entry): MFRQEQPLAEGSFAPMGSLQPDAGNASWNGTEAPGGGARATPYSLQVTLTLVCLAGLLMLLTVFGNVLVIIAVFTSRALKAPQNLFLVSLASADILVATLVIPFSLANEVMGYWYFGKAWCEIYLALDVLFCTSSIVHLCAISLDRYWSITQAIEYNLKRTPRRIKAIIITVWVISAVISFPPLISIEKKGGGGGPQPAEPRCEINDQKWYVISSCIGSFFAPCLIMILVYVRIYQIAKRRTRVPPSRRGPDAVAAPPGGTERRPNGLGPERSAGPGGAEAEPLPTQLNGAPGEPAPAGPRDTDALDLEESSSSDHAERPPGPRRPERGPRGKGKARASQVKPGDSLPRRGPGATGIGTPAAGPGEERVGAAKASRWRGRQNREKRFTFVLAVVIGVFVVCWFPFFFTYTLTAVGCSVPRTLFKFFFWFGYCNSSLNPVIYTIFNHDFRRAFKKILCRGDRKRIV

Sequence of 5-hydroxytryptamine receptor 2A (Homo sapiens) (P28223 whole entry): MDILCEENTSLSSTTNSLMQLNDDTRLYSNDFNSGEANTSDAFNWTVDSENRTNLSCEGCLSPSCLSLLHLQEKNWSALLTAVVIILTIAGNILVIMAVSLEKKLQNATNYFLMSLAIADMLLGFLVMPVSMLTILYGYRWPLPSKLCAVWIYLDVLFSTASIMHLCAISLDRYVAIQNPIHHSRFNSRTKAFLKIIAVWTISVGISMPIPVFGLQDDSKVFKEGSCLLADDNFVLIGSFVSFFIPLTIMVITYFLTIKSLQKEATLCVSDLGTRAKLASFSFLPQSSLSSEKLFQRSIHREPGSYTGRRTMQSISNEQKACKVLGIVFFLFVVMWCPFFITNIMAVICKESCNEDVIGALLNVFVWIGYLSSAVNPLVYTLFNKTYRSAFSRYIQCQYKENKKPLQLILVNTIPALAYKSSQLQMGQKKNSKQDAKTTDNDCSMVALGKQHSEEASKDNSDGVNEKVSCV
Sequence of 5-hydroxytryptamine receptor 2B (Homo sapiens) (P41595 whole entry): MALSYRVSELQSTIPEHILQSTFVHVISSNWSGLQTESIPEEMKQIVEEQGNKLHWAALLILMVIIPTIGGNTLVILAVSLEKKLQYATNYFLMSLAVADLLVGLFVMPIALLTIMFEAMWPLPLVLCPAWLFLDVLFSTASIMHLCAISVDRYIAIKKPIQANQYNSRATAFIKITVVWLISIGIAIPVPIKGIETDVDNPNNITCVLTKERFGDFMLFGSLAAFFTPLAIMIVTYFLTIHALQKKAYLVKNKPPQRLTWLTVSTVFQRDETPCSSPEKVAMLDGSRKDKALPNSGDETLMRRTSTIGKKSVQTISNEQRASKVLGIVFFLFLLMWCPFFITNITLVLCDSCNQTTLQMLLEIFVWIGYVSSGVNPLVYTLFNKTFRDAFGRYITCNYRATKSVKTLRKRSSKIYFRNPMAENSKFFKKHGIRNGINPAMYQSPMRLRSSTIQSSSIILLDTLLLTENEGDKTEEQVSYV
Sequence of Sigma non-opioid intracellular receptor 1 (Rattus norvegicus) (Q9R0C9 whole entry): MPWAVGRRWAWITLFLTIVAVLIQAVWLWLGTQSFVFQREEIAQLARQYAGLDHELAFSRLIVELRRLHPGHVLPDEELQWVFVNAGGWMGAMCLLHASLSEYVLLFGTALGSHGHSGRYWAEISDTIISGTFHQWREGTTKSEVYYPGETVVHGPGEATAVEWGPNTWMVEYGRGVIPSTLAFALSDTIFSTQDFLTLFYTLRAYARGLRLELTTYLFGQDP
Sequence of D(3) dopamine receptor (Homo sapiens) (P35462 whole entry): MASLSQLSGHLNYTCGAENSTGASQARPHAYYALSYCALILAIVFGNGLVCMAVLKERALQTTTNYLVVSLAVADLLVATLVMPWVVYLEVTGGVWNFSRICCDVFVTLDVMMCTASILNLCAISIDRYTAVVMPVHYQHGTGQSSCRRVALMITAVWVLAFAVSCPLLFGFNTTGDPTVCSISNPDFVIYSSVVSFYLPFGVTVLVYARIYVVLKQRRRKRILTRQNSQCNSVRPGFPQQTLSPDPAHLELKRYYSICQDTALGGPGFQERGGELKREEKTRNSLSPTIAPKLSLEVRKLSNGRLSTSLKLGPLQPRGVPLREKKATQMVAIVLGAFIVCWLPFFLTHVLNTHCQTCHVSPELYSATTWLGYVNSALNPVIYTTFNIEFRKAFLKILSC

Row | SMILES | inhibition (PC-12) | inhibition [1] | inhibition [2] | Ki [3] | inhibition [4] | inhibition [5] | inhibition [6] | inhibition [7] | inhibition [8] | Ki [9] | inhibition [10]
1 | COc1ccc2c(C)c(C(=O)N(CCCN3CCCCC3)c3ccccc3)oc2c1 | 88.5% | 7.3% | 49% | 0.041 µM | 40.6% | 68.4% | 97.7% | 93.9% | 61.2% | > 10 µM | 
2 | COc1cc2oc(C(=O)N(CCCN3CCCCC3)c3ccccc3)c(C)c2cc1OC | 81.4% | 64.2% | 78.9% | 0.528 µM | 38.8% | 54.4% | 99.8% | 43.8% | 76.6% |  | 
3 | Cc1c(C(=O)N(CCCN2CCCCC2)c2ccccc2)oc2ccccc12 | 93.5% | 2.9% | 61.9% | 0.016 µM |  | 43.1% |  | 69.2% | 18.1% |  | 77.7%
